Series [1] in a line: Lipophilicity, log D of the compound in pH 7.5 MeCN/H2O solution by reversed-phase HPLC analysis. It counts as physicochemical. In short, it runs like this:
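Indirect reversed-phase HPLC at pH 7.5, calibrated with n-alkan-2-ones C3–C16. Compounds applied as 0.67 mM DMSO stocks in MeCN/H2O (1:1).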

The next series deals with Cynomolgus monkey. The experiment in a line: Suppression of orchiectomy-induced increase in plasma luteinizing hormone level in cynomolgus monkey at 20 mg/kg, po measured up to 24 hrs by RIA. It counts as functional, Macaca fascicularis. The note with it: time hrs <=24. In short, it runs like this:
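Orchiectomized cynomolgus monkeys given a single oral dose of 20 mg/kg. Plasma LH suppression expressed relative to baseline levels.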

In series [2] the target is T1, Gonadotropin-releasing hormone receptor (Homo sapiens, UniProt P30968).
T1 sequence (P30968 whole entry): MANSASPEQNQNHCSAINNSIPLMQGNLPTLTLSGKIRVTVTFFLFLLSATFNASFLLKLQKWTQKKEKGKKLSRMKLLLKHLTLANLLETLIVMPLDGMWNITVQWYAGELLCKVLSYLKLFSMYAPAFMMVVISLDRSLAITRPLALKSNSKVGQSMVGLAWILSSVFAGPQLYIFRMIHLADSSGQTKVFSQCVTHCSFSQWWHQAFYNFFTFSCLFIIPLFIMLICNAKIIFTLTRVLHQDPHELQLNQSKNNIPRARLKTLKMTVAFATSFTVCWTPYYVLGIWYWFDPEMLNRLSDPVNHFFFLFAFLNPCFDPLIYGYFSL
In words: Inhibition of Tag-lite green-labeled agonist binding to terbium fluorophore-labeled human N-terminal SNAP-tag GnRh receptor expressed in HEK293 cells by TR-FRET assay. The format is cell-based. In short, it runs like this: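 Frozen transiently transfected HEK293 with Tb-labelled SNAP-tag hGnRH-R, 5.6 × 10^4 cells/well in Tag-lite buffer. Green-labelled agonist 4 nM. Nonspecific wells received buserelin 10 µM. Incubated 60 min at rt, TR-FRET 520/495 nm ratio read.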
(In general: Time-resolved FRET reads energy transfer from a long-lived donor to a nearby acceptor.)

Series [3] has as its target T2, Cytochrome P450 3A4 (Homo sapiens, UniProt P08684). In words: Irreversible inhibition of CYP3A4 in human liver microsomes using midazolam as substrate. The format is ADME.
Series [4] in a line: Clearance in Wistar rat at 0.5 mg/kg, iv by LC-MS/MS analysis. The settings on record: Wistar, in vivo. The format is ADME, organism-based.
Series [5] can be described thus: Maximum oral bioavailability in dog hepatocytes. The note with it: read-out: Fmax. The format is ADME, Canis lupus familiaris, Hepatocyte.
A short description of series [6]: Clearance in dog liver microsomes. It counts as ADME, Canis lupus familiaris, Microsome. On the technique in general: Liver microsomes are vesicles of endoplasmic reticulum, rich in cytochrome P450 enzymes.
Series [7] concerns the target Mitogen-activated protein kinase 3 (Homo sapiens, UniProt P27361). In words: Inhibition of MAPK3 (unknown origin).
Series [8] can be described thus: Efflux ratio of apparent permeability across basolateral to apical side over apical to basolateral side in human Caco2 cells at 2 uM measured after 2 hrs by LC-MS/MS analysis. The format is ADME, cell-based. The note with it: Caco-2. Summed up:
(§1)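 Caco-2 monolayers grown 15 d, integrity checked by TEER. Compound 2 µM added apical or basolateral in FCS-free HEPES carbonate buffer pH 7.2, incubated 2 h at 37 °C. Both compartments sampled before and after, analysed by LC-MS/MS after MeOH precipitation. Papp computed from receiver peak area, surface area and time. Efflux ratio taken as Papp B–A/Papp A–B.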
A general note: Caco-2 cells form a polarised layer with tight junctions and transporters.

Series [9] is described as follows: Chemical stability of compound at pH 1 to 10 measured up to 24 hrs by UV-HPLC analysis. The format is physicochemical. The note with it: buffer, pH 1, 24 h. In short, it runs like this:
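10 mM DMSO stock diluted in MeCN, then into pH 1, 7 or 10 buffer. Held at 37 °C, HPLC-UV injections at 0, 1, 2 and 24 h. Recovery given as peak area relative to time zero.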

The nature of series [10]: Clearance in cynomolgus monkey hepatocytes. It counts as ADME, cell-based, Macaca fascicularis, Hepatocyte.
For series [11], the target named is T1, Gonadotropin-releasing hormone receptor. In words: Inhibition of Tag-lite green-labeled agonist binding to terbium fluorophore-labeled human N-terminal SNAP-tag GnRh receptor expressed in HEK293 cells assessed as dissociation constant by TR-FRET assay. The format is cell-based.
Series [12] concerns the target T2, Cytochrome P450 3A4. In words: Inhibition of CYP3A4 in human liver microsomes using […] as substrate by LC-MS/MS analysis. It counts as ADME.
A further series deals with Cytochrome P450 2D6 (Homo sapiens, UniProt P10635). The experiment in a line: Inhibition of CYP2D6 in human liver microsomes using dextromethorphan as substrate by LC-MS/MS analysis. It counts as ADME.
Cytochrome P450 2D6, sequence (P10635 whole entry): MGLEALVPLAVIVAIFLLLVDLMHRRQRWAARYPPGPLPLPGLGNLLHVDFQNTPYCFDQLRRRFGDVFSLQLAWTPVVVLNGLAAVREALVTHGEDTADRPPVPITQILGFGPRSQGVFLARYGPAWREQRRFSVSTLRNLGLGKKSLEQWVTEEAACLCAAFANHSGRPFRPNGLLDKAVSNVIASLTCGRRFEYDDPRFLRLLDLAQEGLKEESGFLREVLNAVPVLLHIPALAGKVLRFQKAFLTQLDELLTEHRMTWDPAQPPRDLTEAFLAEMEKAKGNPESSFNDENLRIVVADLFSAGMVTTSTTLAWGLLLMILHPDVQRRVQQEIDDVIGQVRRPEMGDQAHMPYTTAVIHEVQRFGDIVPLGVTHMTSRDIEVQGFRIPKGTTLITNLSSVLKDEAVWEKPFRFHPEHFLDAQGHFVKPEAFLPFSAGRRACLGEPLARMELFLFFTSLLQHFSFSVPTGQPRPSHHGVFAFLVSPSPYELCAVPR
Another series concerns the target Cytochrome P450 2C9 (Homo sapiens, UniProt P11712). In words: Inhibition of CYP2C9 in human liver microsomes using diclofenac as substrate by LC-MS/MS analysis. The format is ADME.
Series [13] in a line: Apparent permeability across basolateral to apical side in human Caco2 cells at 2 uM measured after 2 hrs by LC-MS/MS analysis. The format is ADME, cell-based. The settings on record: Caco-2. Summed up: as §1
Series [14] in a line: Oral bioavailability in Wistar rat at 2 mg/kg by LC-MS/MS analysis. It counts as ADME, organism-based. The settings on record: in vivo.
For series [15], the target named is T3, Gonadotropin-releasing hormone receptor (Rattus norvegicus, UniProt P30969).
T3 sequence (P30969 whole entry): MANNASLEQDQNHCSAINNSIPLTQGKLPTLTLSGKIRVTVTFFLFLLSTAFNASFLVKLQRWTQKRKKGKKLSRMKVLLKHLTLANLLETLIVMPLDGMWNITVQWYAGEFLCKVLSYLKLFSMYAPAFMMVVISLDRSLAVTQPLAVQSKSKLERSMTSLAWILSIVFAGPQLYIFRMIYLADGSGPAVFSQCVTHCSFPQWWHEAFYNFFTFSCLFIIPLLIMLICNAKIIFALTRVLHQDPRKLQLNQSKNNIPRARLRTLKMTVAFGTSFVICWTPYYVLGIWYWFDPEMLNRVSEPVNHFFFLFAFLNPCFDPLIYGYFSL
The experiment in a line: Antagonist activity at rat GnRH receptor expressed in CHO-K1 cells assessed as inhibition of buserelin-induced response preincubated for 20 mins followed by buserelin addition and measured after 60 mins by TR-FRET assay. It counts as cell-based. In short, it runs like this:
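Frozen rat-receptor cells: thawed, seeded overnight in serum-containing Ham's F12, Accutase-harvested, resuspended in serum-free medium with IP1-d2, 1 h at 37 °C. 1.0 × 10^4 cells/well, 20 min compound preincubation at rt, then 1× EC80 LHRH or buserelin in HEPES stimulation buffer pH 7.4 for 60 min at 37 °C. Tb-anti-IP1 lysis (1:38), HTRF read 60 min later.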

The nature of series [16]: Aqueous solubility of compound at pH 6.5 incubated for 24 hrs under shaking condition by HPLC-MS/MS analysis. The format is physicochemical. The note with it: aqueous solution. Summed up:
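Compound from 1 mM DMSO solution, pH 6.5 buffer added, shaken 24 h at rt. Filtered, dissolved compound quantified by HPLC-MS/MS.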

Series [17] in a line: Maximum oral bioavailability in dog liver microsomes based well stirred liver model. The note with it: read-out: Fmax. It counts as ADME, Canis lupus familiaris, Microsome.
A short description of series [18]: Clearance in dog hepatocytes. The format is ADME, cell-based, Canis lupus familiaris, Hepatocyte.

Converted amounts (≈) assume the structure as drawn.

As usually defined, the chromatographic logD is a lipophilicity value derived from retention on a column. In general, IC50 refers to the midpoint of a concentration-inhibition curve. Usually clearance stands for the rate of elimination divided by the concentration. In general, efflux ratio refers to the permeability from basolateral to apical divided by that in the opposite direction, in the common usage. The Kd is the constant that tells how readily two partners part at equilibrium. What is called Papp B→A is how fast a substance crosses the layer from the basolateral side. As a reminder, the bioavailability is the share of a dose that reaches the circulation, judged against a reference dose that is usually intravenous. One may read the solubility as how much of the substance goes into solution per volume.

T2 sequence (P08684 whole entry): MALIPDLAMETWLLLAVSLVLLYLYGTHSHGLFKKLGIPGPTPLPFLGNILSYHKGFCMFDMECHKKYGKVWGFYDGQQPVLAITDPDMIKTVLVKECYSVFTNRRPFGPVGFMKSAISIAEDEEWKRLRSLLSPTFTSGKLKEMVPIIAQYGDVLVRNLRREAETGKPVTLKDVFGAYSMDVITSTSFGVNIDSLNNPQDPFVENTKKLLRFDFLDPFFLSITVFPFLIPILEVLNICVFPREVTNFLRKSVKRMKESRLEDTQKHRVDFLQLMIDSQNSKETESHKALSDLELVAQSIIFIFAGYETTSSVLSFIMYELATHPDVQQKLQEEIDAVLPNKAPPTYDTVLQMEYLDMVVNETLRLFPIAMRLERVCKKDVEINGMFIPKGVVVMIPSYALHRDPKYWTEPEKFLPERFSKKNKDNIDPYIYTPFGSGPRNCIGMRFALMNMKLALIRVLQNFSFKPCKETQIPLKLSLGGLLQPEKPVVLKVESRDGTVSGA
Cytochrome P450 2C9, sequence (P11712 whole entry): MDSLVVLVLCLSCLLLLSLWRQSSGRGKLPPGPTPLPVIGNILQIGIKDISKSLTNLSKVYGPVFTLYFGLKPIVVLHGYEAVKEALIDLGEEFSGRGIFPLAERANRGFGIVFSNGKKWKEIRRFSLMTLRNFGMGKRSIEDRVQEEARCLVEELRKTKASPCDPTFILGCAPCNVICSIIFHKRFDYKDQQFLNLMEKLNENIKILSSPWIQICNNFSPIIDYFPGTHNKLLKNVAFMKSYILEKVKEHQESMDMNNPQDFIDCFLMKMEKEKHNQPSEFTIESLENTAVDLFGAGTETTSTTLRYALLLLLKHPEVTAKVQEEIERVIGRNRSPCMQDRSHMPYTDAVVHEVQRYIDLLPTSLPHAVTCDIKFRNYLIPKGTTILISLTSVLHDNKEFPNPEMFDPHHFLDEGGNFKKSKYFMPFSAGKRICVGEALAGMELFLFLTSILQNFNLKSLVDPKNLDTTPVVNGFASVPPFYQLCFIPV
Mitogen-activated protein kinase 3, sequence (P27361 whole entry): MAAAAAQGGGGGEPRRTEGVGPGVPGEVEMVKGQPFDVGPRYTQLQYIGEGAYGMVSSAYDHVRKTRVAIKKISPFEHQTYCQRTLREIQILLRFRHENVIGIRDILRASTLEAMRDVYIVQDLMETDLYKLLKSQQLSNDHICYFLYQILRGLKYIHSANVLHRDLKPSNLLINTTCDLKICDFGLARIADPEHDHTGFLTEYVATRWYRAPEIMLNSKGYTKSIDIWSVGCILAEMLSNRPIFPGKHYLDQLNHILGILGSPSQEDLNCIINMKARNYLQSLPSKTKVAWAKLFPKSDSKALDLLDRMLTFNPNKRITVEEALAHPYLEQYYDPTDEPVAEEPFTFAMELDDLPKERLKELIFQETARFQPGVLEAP

With `O=C(NCc1ncc(C(F)(F)F)cc1Cl)c1ccc2c(c1)C1(CCS(=O)(=O)CC1)[C@H](C1CC1)N2S(=O)(=O)c1ccc(F)cc1` [BAY-784], in [1], the chromatographic logD was 3.6. In addition, the Activity result with Cynomolgus monkey was “<=60%”. Also, the IC50 in [2] is 27 nM; on Cytochrome P450 3A4 [3], above 10000 nM; in series [7], 4900 nM; at Cytochrome P450 3A4 [12], above 10000 nM; against Cytochrome P450 2D6 it was above 10000 nM; against Cytochrome P450 2C9, above 10000 nM. For the same molecule, in series [15], the IC50 is 24 nM. The clearance in [4] is 9 mL/min/kg. The Fh in series [5] was 65%; in series [17], 85%. For the same molecule, the CLH in series [6] stood at 5.33 mL/min/kg; in series [10], 11.8 mL/min/kg; in series [18] it was 12.2 mL/min/kg. In addition, the efflux ratio at 2 h, 2 µM in [8] was determined as 10. Moreover, in series [9], the Stabilty result is “Stable”. For the same molecule, in series [11], the Kd stood at 9.83 nM. The Papp B→A at 2 h, 2 µM in series [13] turned out to be 12.9 ×10⁻⁶ cm/s. This molecule came in with a bioavailability in series [14] of 48%. For the same molecule, the solubility at 24 h in series [16] worked out at 7.1 µg/mL (≈ 10.6 µM).

Source of the values: ChEMBL document CHEMBL4673248, “Discovery and Characterization of BAY 1214784, an Orally Available Spiroindoline Derivative Acting as a Potent and Selective Antagonist of the Human Gonadotropin-Releasing Hormone Receptor as Proven in a First-In-Human Study in Postmenopausal Women” (J Med Chem, 2020).
